Screening results (PubChem BioAssay)
Furin inh: human furin inhibitors, primary screen, biochemical, fluorescence intensity | 220,000 compounds, 0.061% hits | inhibition, % at 20 µM or 30 µM | purified furin, fluorogenic substrate cleavage | AID 463115, 2010 | P09958; in the data active = inhibition above about 25%
FXIIa inh: human FXIIa protease inhibitors, primary screen, biochemical, 1536-well. purified FXIIa, Boc-QGR-AMC fluorogenic substrate, 2 h. AID 800, 2007. Coagulation factor XII (Homo sapiens), P00748. inhibition, % at 5 µM. 220,000 compounds, 0.3% hits; in the data active = inhibition above about 40%
Target sequence (P00748 20-372 limits assumed): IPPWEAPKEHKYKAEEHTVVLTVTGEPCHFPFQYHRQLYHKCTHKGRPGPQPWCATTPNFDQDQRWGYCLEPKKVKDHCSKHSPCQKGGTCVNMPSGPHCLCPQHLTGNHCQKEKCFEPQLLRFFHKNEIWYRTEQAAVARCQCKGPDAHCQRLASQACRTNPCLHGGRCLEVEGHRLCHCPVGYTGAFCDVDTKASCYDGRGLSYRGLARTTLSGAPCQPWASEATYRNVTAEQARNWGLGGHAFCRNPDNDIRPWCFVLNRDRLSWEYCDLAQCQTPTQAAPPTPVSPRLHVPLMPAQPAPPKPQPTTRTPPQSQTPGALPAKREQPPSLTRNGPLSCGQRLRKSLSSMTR
Target sequence (P00748 373-615 limits assumed): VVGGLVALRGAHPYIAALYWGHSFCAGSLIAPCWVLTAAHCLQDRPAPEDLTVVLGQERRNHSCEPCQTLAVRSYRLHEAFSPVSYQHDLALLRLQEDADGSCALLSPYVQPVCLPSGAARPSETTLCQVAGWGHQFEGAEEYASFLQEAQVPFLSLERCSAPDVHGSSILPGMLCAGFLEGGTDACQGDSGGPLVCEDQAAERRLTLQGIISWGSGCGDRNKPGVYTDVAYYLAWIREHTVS
KLK5 inh: human KLK5 protease inhibitors, primary screen, biochemical, 1536-well. inhibition, % at 5 µM. AID 873, 2007. 210,000 compounds, 0.59% hits. recombinant hK5, fluorogenic AMC substrate cleavage;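 active = inhibition of 40% or more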
m-calpain inh: inhibitors of pig calpain II, primary screen, biochemical, fluorogenic peptide substrate, 1536-well. purified calpain II, 30 min. inhibition, % at 16 µM. 220,000 compounds, 0.37% hits;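 active = inhibition above about 50%, limit read from the data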
Thrombin inh: human alpha-thrombin inhibitors, primary screen, counter-screen for coagulation protease inhibitor project, biochemical, 1536-well, fluorogenic AMC substrate | Prothrombin (Homo sapiens), P00734 | Boc-VPR-AMC fluorogenic substrate cleavage | inhibition, % at 5 µM | 220,000 compounds, 0.26% hits;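 active = inhibition at or above 40%; inactive = inhibition below 40%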
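Material: human alpha-thrombin protein; Also added: Boc-VPR-AMC substrate, 15 µM final; Timing: enzyme reaction carried out at room temperature; Signal: fluorescence, ex 355 nm, em 460 nm; Measure: % inhibition of thrombin; Controls: enzyme without compound as high, wells lacking enzyme as low.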
FXIa inh 1536: human FXIa protease inhibitors, primary screen, biochemical, 1536-well. Coagulation factor XI (Homo sapiens), P03951. inhibition, % at 5 µM. 220,000 compounds, 0.14% hits. purified FXIa, Boc-Glu-Ala-Arg-AMC fluorogenic substrate. AID 798, 2007;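 active = inhibition of at least 40%; inactive = inhibition below 40%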;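 also: fluorescence of freed AMC excited at 355 nm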
Numbers stand for hits; . = inactive; / = not tested or not shown. A selection: hits, their analogues and other compounds. The true share with any hit is near 1.4%.

SMILES	Furin inh	FXIIa inh	KLK5 inh	m-calpain inh	Thrombin inh	FXIa inh 1536
COc1ccc(-c2noc(=O)n2CC(=O)N2CCC(Cc3ccccc3)CC2)cc1	.	.	.	.	.	.
COc1ccc(N(CC(=O)Nc2ccccc2SC)S(C)(=O)=O)cc1OC	.	45	.	.	.	.
COc1cccc(N2CCN(C3CC(=O)N(c4ccc(C)c(Cl)c4)C3=O)CC2)c1 (stereo not given)	.	.	.	.	.	.
O=C(CC1Oc2ccccc2NC1=O)NCCCN1CCCC1=O (stereo not given)	.	.	53	.	.	.
Cc1ccc2c(c1)C1(C(=O)N2C)N2CC3(C)CN1CC(C)(C2)C3=O (stereo not given)	.	.	.	.	.	.
O=C(Nc1cc(Sc2ccccn2)cc([N+](=O)[O-])c1)c1cccc(F)c1	.	.	.	53	.	.
O=C(Nc1ccc(N2CCOCC2)cc1N1CCOCC1)c1ccc([N+](=O)[O-])cc1	.	.	.	.	.	.
N#Cc1ccc(NC(=S)NCCN2CCOCC2)cc1	.	.	.	.	.	.
O=C(Nc1cnn(Cc2ccc(F)cc2)c1)c1cc2nc(-c3ccco3)cc(C(F)(F)F)n2n1	.	.	.	91	.	.
O=C(N/N=C/c1c[nH]c2ccccc12)c1cc(-c2cccc3ccccc23)n[nH]1	.	.	.	.	43	.
N#CC1=C(N)C(C#N)(C#N)[C@H](c2ccoc2)[C@H]2CN(Cc3ccccc3)CC=C12	.	.	112	.	.	.
COc1ccc(-n2c(=O)c(NC(=O)c3ccccc3)c3n(c2=S)CCCCC3)cc1	.	.	.	.	.	.
Cc1[nH]c2ccccc2c1CCNC(=O)c1c(N)no[n+]1[O-]	.	.	.	.	.	.
CN(Cc1ccon1)C(=O)CC1C(=O)NCCN1CC1CCCCC1 (stereo not given)	.	.	.	.	.	60.0
O=C(O)CCCNC(=O)/C(=C\C=C\c1ccccc1)NC(=O)c1ccccc1Cl	.	.	.	.	.	.
Cc1nnc(SCc2cccc(Oc3ccccc3)c2)n1N	.	.	58.8	.	.	.
COc1ccc(/C=C(\NC(=O)c2ccccc2Cl)C(=O)NCCCC(=O)O)cc1	.	.	.	52	.	.
O=C(CSc1nc2ccccc2s1)NC1CCCC1	.	42	.	.	.	.
N/C(=N\OC(=O)c1cccc(Cn2cc(C(F)(F)F)ccc2=O)c1)c1ccc(Cl)cc1	.	.	52	.	.	.
O=C(O)c1cc([N+](=O)[O-])ccc1NCc1ccccc1Cl	.	.	/	.	40.7	.
Cc1ccc(NC2=C(Cl)C(=O)c3ccccc3C2=O)cc1	.	.	.	.	.	.
CC(C)CC[n+]1ccn(-c2nc3ccccc3nc2[N-]S(=O)(=O)c2ccccc2)c1	.	.	.	.	.	.
O=C1c2cccc3cccc(c23)C(=O)N1CCCN1CCN(c2ccc(F)cc2)CC1	.	.	.	54.1	/	.
CCOC(=O)C(NC(=O)c1ccccc1Cl)(Nc1ccc(C)c(C)c1)C(F)(F)F (stereo not given)	.	.	.	.	.	.
CSc1ccccc1C(=O)C1CCCN(S(=O)(=O)N(C)C)C1 (stereo not given)	.	102	.	.	.	.
SMILES	Furin inh	FXIIa inh	KLK5 inh	m-calpain inh	Thrombin inh	FXIa inh 1536
COc1ccc2cc(C(=O)C3CCCN(C(=O)/C=C/c4ccccn4)C3)ccc2c1 (stereo not given)	.	.	.	.	.	.
CCC/S(C)=N/S(=O)(=O)c1ccc(C)cc1 (stereo not given)	.	.	48	.	.	.
Cc1nc(N2CCN(Cc3ccccc3)CC2)nc2c1C(=O)CC(c1ccco1)C2 (stereo not given)	.	.	.	.	.	.
NC(=O)c1c(N)sc2c1CCC2	.	41	.	.	.	.
COc1ccc(N(C(=O)c2ccco2)S(=O)(=O)c2cc(Cl)c(Cl)cc2Cl)cc1	.	.	.	53.7	.	.
Cc1ccc(C(C(=O)NC2CCCC2)N(C(=O)Cc2cccs2)c2ccc(C)c(C)c2)o1 (stereo not given)	.	.	.	62.5	.	.
